In ChEMBL document CHEMBL4706489, “Hydrogen sulfide releasing oridonin derivatives induce apoptosis through extrinsic and intrinsic pathways” (Eur J Med Chem, 2020):
Calls of active or inactive are those of the source. The calls are words filed in the database; no cut-off is given here.

Columns and labels:
HepG2 [1] = assay: Induction of apoptosis in human HepG2 cells assessed as necrotic cells at 1 uM after 48 hrs by annexin V FITC and propidium iodide staining based flow cytometric analysis (reference value: 0.89%); format: functional
HepG2 [2] = assay: Induction of cell cycle arrest in human HepG2 cells assessed as accumulation at G2 phase at 1 uM after 48 hrs by propidium iodide staining based flow cytometric analysis (reference value: 16.48 to 16.97%); format: functional
Procedure, shortened: (§1)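 HepG2 cells were treated with 0, 0.50, 1.0 or 2.0 test agent for 48 h. Cells were washed in cold PBS and fixed in 70% ethanol at −20 °C overnight. DNA-content distribution was measured by flow cytometry. Mean ± SD, three independent experiments.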

K562 [3] = assay: Induction of apoptosis in human K562 cells assessed as increase in DR4 protein expression at 1 uM after 24 hrs by chemiluminescence based apoptosis array method; format: functional, cell-based
Procedure, shortened: (§2)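 K562 cells were treated with 1 test agent for 24 h. Diluted total-cell lysates were applied to a human apoptosis antibody array covering 35 apoptosis-related proteins for 24 h. Unbound protein was washed off, and arrays were probed with a biotinylated detection antibody for 1 h. Relative expression was read from chemiluminescent signal by digital imaging.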

K562 [4] = assay: Induction of cell cycle arrest in human K562 cells assessed as accumulation at G1 phase at 2 uM after 48 hrs by propidium iodide staining based flow cytometric analysis (reference value: 43.24 to 43.37%); format: functional
HepG2 [5] = assay: Induction of apoptosis in human HepG2 cells assessed as viable cells at 0.5 uM after 48 hrs by annexin V FITC and propidium iodide staining based flow cytometric analysis (reference value: 93.5%); format: functional; conditions: read-out: Activity
[6] = Selectivity ratio of IC50 for cytotoxicity against human L02 cells to IC50 for antiproliferative activity against human K562 cells; format: toxicity, cell-based; conditions: read-out: Ratio IC50
B16 = assay: Antiproliferative activity against mouse B16 cells assessed as reduction in cell viability after 72 hrs by MTT assay; conditions: B16, 72 h
HepG2 [7] = assay: Induction of apoptosis in human HepG2 cells assessed as late apoptotic cells at 1 uM after 48 hrs by annexin V FITC and propidium iodide staining based flow cytometric analysis (reference value: 3.17%); format: functional
K562 [8] = assay: Induction of apoptosis in human K562 cells assessed as nuclear fragmentation after 24 to 48 hrs by Hoechst 33258 staining based fluorescence microscopic method; format: functional, cell-based; conditions: dose 1-4 µM, time 24-48 hrs
Procedure, shortened: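 K562 cells were exposed to 1.0, 2.0 or 4.0 test agent, with DMSO as vehicle control, for 24 h and 48 h. They were harvested, washed twice in PBS and stained with Hoechst 33258 (0.5 mg/mL in PBS) for 30 min in darkness. Slides were viewed by fluorescence microscopy with a DAPI filter. Three random fields of about 200 nuclei per sample were scored as % apoptotic nuclei. Three independent experiments.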

K562 [9] = assay: Induction of apoptosis in human K562 cells assessed as necrotic cells at 2 uM after 48 hrs by annexin V FITC and propidium iodide staining based flow cytometric analysis (reference value: 0.69%); format: functional
K562 [10] = assay: Induction of apoptosis in human K562 cells assessed as decrease in livin protein expression at 1 uM after 24 hrs by chemiluminescence based apoptosis array method; format: functional, cell-based; procedure, shortened: as §2
HepG2 [11] = assay: Induction of cell cycle arrest in human HepG2 cells assessed as accumulation at G1 phase at 0.5 uM after 48 hrs by propidium iodide staining based flow cytometric analysis (reference value: 49.46 to 50.3%); format: functional; procedure, shortened: as §1
[12] = Cytotoxicity against human PBMC cells assessed as cell viability after 72 hrs by MTT assay
[13] = Selectivity ratio of IC50 for cytotoxicity against human L02 cells to IC50 for antiproliferative activity against human HepG2 cells; format: toxicity, cell-based; conditions: read-out: Ratio IC50
K562 [14] = assay: Induction of apoptosis in human K562 cells assessed as increase in cleaved caspase-3 at 1 uM after 24 hrs by chemiluminescence based apoptosis array method; format: functional, cell-based; procedure, shortened: as §2
HepG2 [15] = assay: Induction of cell cycle arrest in human HepG2 cells assessed as accumulation at S phase at 2 uM after 48 hrs by propidium iodide staining based flow cytometric analysis (reference value: 33.22 to 33.58%); format: functional
HepG2 [16] = assay: Induction of apoptosis in human HepG2 cells assessed as late apoptotic cells at 2 uM after 48 hrs by annexin V FITC and propidium iodide staining based flow cytometric analysis (reference value: 3.17%); format: functional
HepG2 [17] = assay: Induction of apoptosis in human HepG2 cells assessed as viable cells at 2 uM after 48 hrs by annexin V FITC and propidium iodide staining based flow cytometric analysis (reference value: 93.5%); format: functional; conditions: read-out: Activity
K562 [18] = assay: Induction of cell cycle arrest in human K562 cells assessed as accumulation at S phase at 2 uM after 48 hrs by propidium iodide staining based flow cytometric analysis (reference value: 44.73 to 45.96%); format: functional
K562 [19] = assay: Induction of apoptosis in human K562 cells assessed as early apoptotic cells at 2 uM after 48 hrs by annexin V FITC and propidium iodide staining based flow cytometric analysis (reference value: 2.13%); format: functional
HepG2 [20] = assay: Induction of cell cycle arrest in human HepG2 cells assessed as accumulation at G1 phase at 1 uM after 48 hrs by propidium iodide staining based flow cytometric analysis (reference value: 49.46 to 50.3%); format: functional; procedure, shortened: as §1
HepG2 [21] = assay: Induction of cell cycle arrest in human HepG2 cells assessed as accumulation at G1 phase at 2 uM after 48 hrs by propidium iodide staining based flow cytometric analysis (reference value: 49.46 to 50.3%); format: functional; procedure, shortened: as §1
K562 [22] = assay: Induction of apoptosis in human K562 cells after 48 hrs by annexin V FITC and propidium iodide staining based flow cytometric analysis; conditions: dose 0.5-2 µM
K562 [23] = assay: Induction of apoptosis in human K562 cells assessed as decrease in C-IAP1 protein expression at 1 uM after 24 hrs by chemiluminescence based apoptosis array method; format: functional, cell-based; procedure, shortened: as §2
K562 [24] = assay: Induction of cell cycle arrest in human K562 cells assessed as accumulation at G1 phase at 1 uM after 48 hrs by propidium iodide staining based flow cytometric analysis (reference value: 43.24 to 43.37%); format: functional
K562 [25] = assay: Induction of mitochondrial membrane potential loss in human K562 cells after 48 hrs by JC1 staining based flow cytometric analysis; format: functional, cell-based; conditions: dose 0.5-2 µM
Procedure, shortened: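 K562 and HepG2 cells in 6-well plates were exposed for 48 h at 0, 0.50, 1.0 and 2.0 µM, with DMSO vehicle control. After trypsinization, cells were stained with JC-1 (0.5 mg/mL) at 37 °C in darkness for 30 min, then washed with PBS. Membrane potential was read by flow cytometry. Mean ± SD, three independent experiments.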

K562 [26] = assay: Induction of apoptosis in human K562 cells assessed as late apoptotic cells at 0.5 uM after 48 hrs by annexin V FITC and propidium iodide staining based flow cytometric analysis (reference value: 0.42%); format: functional
K562 [27] = assay: Induction of apoptosis in human K562 cells assessed as early apoptotic cells at 1 uM after 48 hrs by annexin V FITC and propidium iodide staining based flow cytometric analysis (reference value: 2.13%); format: functional
K562 [28] = assay: Induction of apoptosis in human K562 cells assessed as late apoptotic cells at 1 uM after 48 hrs by annexin V FITC and propidium iodide staining based flow cytometric analysis (reference value: 0.42%); format: functional

In the case of `C=C1C(=O)[C@]23[C@H](OC(=O)CCC(=O)OCCCCCCOc4ccc(-c5cc(=S)ss5)cc4)[C@H]1CC[C@H]2[C@@]12CO[C@@]3(O)[C@@H](O)[C@@H]1C(C)(C)CC[C@@H]2OC(C)=O`, the Activity (HepG2 [1]) is reported as 1.26%, the Activity (HepG2 [2]) is reported as 11.5% and the Activity (K562 [3]) is reported as “Active”. It also gave an Activity (K562 [4]) of 29.97%, a viability at 0.5 µM (HepG2 [5]) of 76.7% and a selectivity ratio [6] of 20. The IC50 (B16) was 12.9 µM, the Activity (HepG2 [7]) was 12.72% and the Activity (K562 [8]) was “Dose-dependent effect”. For the same compound, the Activity (K562 [9]) was 1.57%, the Activity (K562 [10]) was “Active” and the Activity (HepG2 [11]) was 55.35%. For the same compound, the IC50 [12] was over 50 µM, the selectivity ratio [13] was 20 and the Activity (K562 [14]) was “Active”. It also gave an Activity (HepG2 [15]) of 28.3%, an Activity (HepG2 [16]) of 37.6% and a viability at 2 µM (HepG2 [17]) of 31.5%. It also gave an Activity (K562 [18]) of 62.64%, an Activity (K562 [19]) of 23.75% and an Activity (HepG2 [20]) of 61.39%. The Activity (HepG2 [21]) was 65.1%, the Activity (K562 [22]) was “Dose-dependent effect” and the Activity (K562 [23]) was “Active”. For the same compound, the Activity (K562 [24]) was 34.14%, the Activity (K562 [25]) was “Dose-dependent effect” and the Activity (K562 [26]) was 4.77%. The Activity (K562 [27]) was 11.39% and the Activity (K562 [28]) was 8.38%.
